Assays:
[1] = target: Sodium-dependent serotonin transporter (Rattus norvegicus) (UniProt P31652); test: Specific binding of [18F]AFA in rat thalamus after citalopram treatment; n=3; format: functional, tissue-based; conditions: tested as the 18F-labelled form
How it was run: (§1)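 Rats, three per group, were pretreated iv with blocker at 2 mg/kg in saline, or with saline as control, 10–15 min before tail-vein F-18 radioligand (about 20 µCi). Killed at 60 min and regional %ID/g determined. Specific binding = (region activity − cerebellum activity)/cerebellum activity; mean ± SD.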

Rattus norvegicus [2] = organism: Rattus norvegicus; test: Regional uptake of [18F]AFA in cerebellum of rat pretreated with compound 7f; n=3; format: functional, organism-based; conditions: tested as the 18F-labelled form
Rattus norvegicus [3] = organism: Rattus norvegicus; test: Regional uptake of [18F]AFA in hippocampus of rat pretreated with compound nisoxetine; n=3; format: functional, organism-based; conditions: tested as the 18F-labelled form
How it was run: (§2)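 Male Sprague-Dawley rats, three per group, received blocker (2 mg/kg iv in saline) or saline only (controls) 10–15 min before about 20 µCi of tail-vein F-18 radioligand. Killed 60 min after tracer. Blood and brain regions weighed and gamma-counted. %ID/g was decay- and tail-corrected; mean ± SD.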

Rattus norvegicus [4] = organism: Rattus norvegicus; test: Regional uptake of [18F]-AFA in hypothalamus of rat pretreated with compound 7f; n=3; format: functional, organism-based; conditions: tested as the 18F-labelled form
Rattus norvegicus [5] = organism: Rattus norvegicus; test: Regional uptake of [18F]AFA in cerebellum of rat pretreated with compound GBR-12935; n=3; format: functional, organism-based; conditions: tested as the 18F-labelled form; how it was run: as §2
Rattus norvegicus [6] = organism: Rattus norvegicus; test: Regional uptake of [18F]AFA in cerebellum of rat pretreated with compound nisoxetine; n=3; format: functional, organism-based; conditions: tested as the 18F-labelled form; how it was run: as §2
[7] = target: Sodium-dependent serotonin transporter (Rattus norvegicus) (UniProt P31652); test: Specific binding in rat hypothalamus at 120 min postinjection in vivo; format: functional, organism-based; conditions: tested as the 18F-labelled form
How it was run: (§3)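 Male Sprague-Dawley rats, n=3 per time point, received about 20 µCi of F-18 radioligand in saline iv by tail vein and were killed at 10–120 min. %ID/g was measured with decay and tail-residual correction. Hypothalamic specific binding = (%ID/g hypothalamus − %ID/g cerebellum)/%ID/g cerebellum; mean ± SD.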

Rattus norvegicus [8] = organism: Rattus norvegicus; test: Regional uptake of [18F]AFA in thalamus of rat pretreated with compound GBR-12935; n=3; format: functional, organism-based; conditions: tested as the 18F-labelled form; how it was run: as §2
Rattus norvegicus [9] = organism: Rattus norvegicus; test: Regional uptake of [18F]AFA in blood of rat pretreated with compound nisoxetine; n=3; format: functional, organism-based; conditions: tested as the 18F-labelled form; how it was run: as §2
Rattus norvegicus [10] = organism: Rattus norvegicus; test: Regional uptake of [18F]-AFA in blood of rat pretreated with compound citalopram; n=3; format: functional, organism-based; conditions: tested as the 18F-labelled form; how it was run: as §2
[11] = target: Sodium-dependent serotonin transporter (Rattus norvegicus) (UniProt P31652); test: Specific binding in rat hypothalamus at 90 min postinjection in vivo; format: functional, organism-based; conditions: tested as the 18F-labelled form; how it was run: as §3
[12] = target: Sodium-dependent serotonin transporter (Homo sapiens, UniProt P31645); test: In vitro displacement of [3H]paroxetine from human serotonin transporter expressed in HEK293 cells; format: cell-based
Rattus norvegicus [13] = organism: Rattus norvegicus; test: Regional uptake of [18F]AFA in frontal cortex of rat pretreated with compound GBR-12935; n=3; format: functional, organism-based; conditions: tested as the 18F-labelled form; how it was run: as §2
Rattus norvegicus [14] = organism: Rattus norvegicus; test: Regional uptake of [18F]AFA in frontal cortex of rat pretreated with compound nisoxetine; n=3; format: functional, organism-based; conditions: tested as the 18F-labelled form; how it was run: as §2
[15] = target: Sodium-dependent serotonin transporter (Rattus norvegicus) (UniProt P31652); test: Specific binding of [18F]AFA in rat hypothalamus after nisoxetine treatment; n=3; format: functional, tissue-based; conditions: tested as the 18F-labelled form; how it was run: as §1
Rattus norvegicus [16] = organism: Rattus norvegicus; test: Regional uptake of [18F]AFA in hippocampus of rat pretreated with compound GBR-12935; n=3; format: functional, organism-based; conditions: tested as the 18F-labelled form; how it was run: as §2
Rattus norvegicus [17] = organism: Rattus norvegicus; test: Regional uptake of [18F]AFA in hypothalamus of rat pretreated with compound GBR-12935; n=3; format: functional, organism-based; conditions: tested as the 18F-labelled form; how it was run: as §2
[18] = target: Sodium-dependent serotonin transporter (Rattus norvegicus) (UniProt P31652); test: Specific binding of [18F]AFA in rat thalamus after GBR-12935 treatment; n=3; format: functional, tissue-based; conditions: tested as the 18F-labelled form; how it was run: as §1
[19] = target: Sodium-dependent serotonin transporter (Rattus norvegicus) (UniProt P31652); test: Specific binding of [18F]AFA in rat hypothalamus after GBR-12935 treatment; n=3; format: functional, tissue-based; conditions: tested as the 18F-labelled form; how it was run: as §1
Rattus norvegicus [20] = organism: Rattus norvegicus; test: Regional uptake of [18F]AFA in thalamus of rat pretreated with compound nisoxetine; n=3; format: functional, organism-based; conditions: tested as the 18F-labelled form; how it was run: as §2
[21] = target: Sodium-dependent serotonin transporter (Rattus norvegicus) (UniProt P31652); test: Specific binding of [18F]AFA in rat frontal cortex after GBR-12935 treatment; n=3; format: functional, tissue-based; conditions: tested as the 18F-labelled form; how it was run: as §1
Rattus norvegicus [22] = organism: Rattus norvegicus; test: Regional uptake of [18F]-AFA in blood of rat pretreated with compound GBR-12935; n=3; format: functional, organism-based; conditions: tested as the 18F-labelled form; how it was run: as §2
[23] = target: Sodium-dependent serotonin transporter (Rattus norvegicus) (UniProt P31652); test: Specific binding of [18F]AFA in rat hippocampus after GBR-12935 treatment; n=3; format: functional, tissue-based; conditions: tested as the 18F-labelled form; how it was run: as §1
Rattus norvegicus [24] = organism: Rattus norvegicus; test: Regional uptake of [18F]AFA in blood of rat pretreated with compound 7f; n=3; format: functional, organism-based; conditions: tested as the 18F-labelled form
Rattus norvegicus [25] = organism: Rattus norvegicus; test: Regional uptake of [18F]AFA in cerebellum of rat pretreated with compound citalopram; n=3; format: functional, organism-based; conditions: tested as the 18F-labelled form; how it was run: as §2

Chain of Sodium-dependent serotonin transporter (Rattus norvegicus) (P31652 whole entry): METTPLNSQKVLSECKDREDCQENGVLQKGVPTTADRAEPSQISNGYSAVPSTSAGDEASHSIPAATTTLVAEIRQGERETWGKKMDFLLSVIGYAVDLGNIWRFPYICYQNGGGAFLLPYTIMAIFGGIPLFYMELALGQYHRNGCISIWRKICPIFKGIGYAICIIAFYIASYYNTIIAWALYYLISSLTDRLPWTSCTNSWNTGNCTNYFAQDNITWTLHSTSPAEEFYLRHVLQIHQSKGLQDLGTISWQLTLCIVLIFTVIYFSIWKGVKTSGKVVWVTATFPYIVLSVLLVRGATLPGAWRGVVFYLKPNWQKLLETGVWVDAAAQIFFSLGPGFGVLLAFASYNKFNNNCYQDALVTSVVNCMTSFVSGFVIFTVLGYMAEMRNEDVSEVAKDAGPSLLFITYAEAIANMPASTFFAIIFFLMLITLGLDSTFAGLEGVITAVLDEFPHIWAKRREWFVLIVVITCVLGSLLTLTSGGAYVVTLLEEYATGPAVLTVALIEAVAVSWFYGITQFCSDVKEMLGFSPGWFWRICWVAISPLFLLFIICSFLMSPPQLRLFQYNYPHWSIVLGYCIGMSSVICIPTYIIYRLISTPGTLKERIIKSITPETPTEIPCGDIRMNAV
Chain of Sodium-dependent serotonin transporter (P31645 whole entry): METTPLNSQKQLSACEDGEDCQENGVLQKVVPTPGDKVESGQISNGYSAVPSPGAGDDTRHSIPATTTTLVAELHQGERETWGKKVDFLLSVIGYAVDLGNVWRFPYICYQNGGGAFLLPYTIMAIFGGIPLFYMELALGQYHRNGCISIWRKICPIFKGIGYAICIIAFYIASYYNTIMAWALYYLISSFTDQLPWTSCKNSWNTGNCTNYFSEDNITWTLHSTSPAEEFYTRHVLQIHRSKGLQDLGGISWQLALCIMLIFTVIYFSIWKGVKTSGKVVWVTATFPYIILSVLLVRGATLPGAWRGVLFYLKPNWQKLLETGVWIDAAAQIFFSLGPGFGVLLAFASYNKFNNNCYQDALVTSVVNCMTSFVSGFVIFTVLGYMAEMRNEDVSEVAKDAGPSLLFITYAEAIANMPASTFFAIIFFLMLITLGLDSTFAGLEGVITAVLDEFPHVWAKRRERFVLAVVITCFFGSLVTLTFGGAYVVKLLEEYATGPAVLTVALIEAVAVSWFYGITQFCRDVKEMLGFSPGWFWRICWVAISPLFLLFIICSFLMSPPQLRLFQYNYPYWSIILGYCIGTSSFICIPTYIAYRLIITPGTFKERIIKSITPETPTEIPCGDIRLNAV

- Specific binding [1]: 0.74 %ID/g
- Specific binding (dimensionless ratio) [7]: 2.4
- Specific binding (dimensionless ratio) [11]: 1.85
- Ki [12]: 3.58 nM
- Specific binding [15]: 0.84 %ID/g
- Specific binding [18]: 0.98 %ID/g
- Specific binding [19]: 0.87 %ID/g
- Specific binding [21]: 0.64 %ID/g
- Specific binding [23]: 0.77 %ID/g
SMILES: CN(C)Cc1ccccc1Sc1ccc(CCCF)cc1N
- Uptake (Rattus norvegicus [2]): 0.08 %ID/g
- Uptake (Rattus norvegicus [3]): 0.16 %ID/g
- Uptake (Rattus norvegicus [4]): 0.1 %ID/g
- Uptake (Rattus norvegicus [5]): 0.09 %ID/g
- Uptake (Rattus norvegicus [6]): 0.08 %ID/g
- Uptake (Rattus norvegicus [8]): 0.18 %ID/g
- Uptake (Rattus norvegicus [9]): 0.08 %ID/g
- Uptake (Rattus norvegicus [10]): 0.09 %ID/g
- Uptake (Rattus norvegicus [13]): 0.15 %ID/g
- Uptake (Rattus norvegicus [14]): 0.13 %ID/g
- Uptake (Rattus norvegicus [16]): 0.16 %ID/g
- Uptake (Rattus norvegicus [17]): 0.17 %ID/g
- Uptake (Rattus norvegicus [20]): 0.15 %ID/g
- Uptake (Rattus norvegicus [22]): 0.09 %ID/g
- Uptake (Rattus norvegicus [24]): 0.07 %ID/g
- Uptake (Rattus norvegicus [25]): 0.08 %ID/g
